An excerpt weighted towards active compounds, which were near 3.7% of everything screened.
KCNQ1 block: blocks the human KCNQ1 potassium channel; P51787; CHO-K1 KCNQ1, FluxOR thallium flux fluorescence; stronger effect = higher value; B-score at 10 µM; 310,000 tested, 1.3% active; AID 2642;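 active = compounds whose thallium flux B-score, printed positive for inhibition, exceeds three library SD while starting fluorescence stays within three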;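 note: channel opened by potassium depolarization with thallium stimulus after 20 min compound exposure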
Target sequence (P51787 whole entry, looked up): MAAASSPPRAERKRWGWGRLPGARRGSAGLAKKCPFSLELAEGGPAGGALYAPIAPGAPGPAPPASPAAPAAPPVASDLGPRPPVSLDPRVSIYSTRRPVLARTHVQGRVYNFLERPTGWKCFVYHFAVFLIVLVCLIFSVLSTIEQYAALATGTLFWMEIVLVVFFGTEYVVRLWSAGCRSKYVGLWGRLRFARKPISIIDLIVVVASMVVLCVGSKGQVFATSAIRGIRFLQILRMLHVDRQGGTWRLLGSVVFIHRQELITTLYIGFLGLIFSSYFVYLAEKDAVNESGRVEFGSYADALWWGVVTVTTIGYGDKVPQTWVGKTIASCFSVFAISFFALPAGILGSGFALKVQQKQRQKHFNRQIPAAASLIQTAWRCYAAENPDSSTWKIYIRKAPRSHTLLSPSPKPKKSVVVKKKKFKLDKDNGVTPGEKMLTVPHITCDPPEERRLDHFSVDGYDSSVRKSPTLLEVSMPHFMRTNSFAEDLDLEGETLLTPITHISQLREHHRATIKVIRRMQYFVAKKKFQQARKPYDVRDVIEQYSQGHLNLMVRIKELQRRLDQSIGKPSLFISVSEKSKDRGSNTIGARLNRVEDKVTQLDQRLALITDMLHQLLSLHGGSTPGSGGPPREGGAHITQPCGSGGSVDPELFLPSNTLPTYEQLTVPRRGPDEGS
KCNQ1 act: potentiates or activates the human KCNQ1 potassium channel; CHO-K1 KCNQ1, thallium flux FluxOR fluorescence; stronger effect = higher value; AID 2648; 310,000 tested, 0.35% active; B-score at 10 µM;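 active = fluorescence ratio B-score, a plate-corrected score, at least three library SD, with initial intensity B-score within 5 SD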
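System: CHO-K1 cells stably expressing KCNQ1 / Medium: assay buffer for compound exposure, DMSO matched across wells / Reagent: thallium- and potassium-containing depolarizing buffer / Compound: one concentration, matched DMSO / Incubation: 20 min compound pretreatment at room temperature / Measured by: kinetic FluxOR fluorescence, 10 s baseline plus 110 s post-stimulus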
hERG protect: shields human hERG channel from block by proarrhythmic agents | Q12809 | CHO-hERG, FluxOR thallium flux, dofetilide IC70 present | activation (rescue from dofetilide block), less the hit threshold, % at 10 µM | 310,000 tested, 0.51% active | AID 1511;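 active = activation above the mean of controls blocked by dofetilide plus 5 SD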;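 note: thallium influx through hERG after potassium depolarization seen as dye fluorescence rise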
Kir21 inh: blocks the mouse Kir2.1 inward-rectifier potassium channel; P35561; HEK293-Kir2.1, FluxOR thallium flux fluorescence; stronger effect = lower value; B-score at 10 µM; 310,000 tested, 0.85% active;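 active = fluorescence ratio B-score at or below minus 3 SD of library scores, with starting-brightness B-score within 2 SD, cut at about -4.2 in these data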;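 note: channel flux triggered by added potassium and thallium sulfate stimulus; B-score of peak minus minimum fluorescence over baseline after thallium stimulus; more negative B-score means stronger Kir2.1 block with less thallium influx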
KCNK9 block: human KCNK9 channel inhibition; Q9NPC2; 310,000 tested, 1.2% active; HEK293 KCNK9, FluxOR thallium flux fluorescence; stronger effect = lower value; B-score at 10 µM;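 active = ratio B-score over 3 SD below the library mean, with starting fluorescence within 5 SD of its mean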;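 note: negative B-score means less thallium flux so channel inhibition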
KCNK3 block: human KCNK3 channel inhibition, primary screen | CHO-KCNK3 thallium flux, FluxOR fluorescence; stronger effect = lower value | B-score at 10 µM | 340,000 tested, 0.84% active | AID 602410;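 active = B-score under library mean minus 4 SD, starting fluorescence ratio at most library mean plus 5 SD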;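 note: more negative B-score means stronger inhibition of thallium flux through KCNK3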
KCNK9 inh conf: human KCNK9 inhibitor confirmation. HEK293 KCNK9 cells, FluxOR thallium flux fluorescence. inhibition, % at 10 µM. 4,900 tested, 43% active. AID 492992. shares compounds with KCNK9 block;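 active = thallium signal inhibited by more than 5 SD of the compound-free buffer control wells, on both duplicate plates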;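 note: 0% = assay buffer control wells without compound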
Kir2-1 spec: selectivity of KCNK9 modulators against mouse Kir2.1 | shares compounds with KCNK9 block | Kir2.1 cells, FluxOR thallium flux fluorescence | inhibition, % at 10 µM | 4,900 tested, 4% active | AID 492993;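 active = thallium signal drop more than 5 SD beyond the mean of the no-compound control wells, seen in both duplicate plates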;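 note: signal is fluorescence rise after thallium addition divided by baseline fluorescence; plate controls were assay buffer only for no effect and full block by chlorpromazine control for full effect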
HEK293 Tl ctr: non-induced cell nonspecific activity of KCNK9 modulators; shares compounds with KCNK9 block; non-induced KCNK9-HEK293, FluxOR thallium flux; inhibition, % at 10 µM; 4,900 tested, 40% active;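 active = thallium signal drop beyond 5 SD of the untreated control mean, on both duplicate plates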;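 note: plate controls were buffer only IC0 wells for no effect and SID17386958 at its maximal inhibitory level for full effect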
Active calls of the source: *.

How did O=C(NCCCO)c1c(O)c2cccc3c2n(c1=O)CCC3 do in these assays?
KCNQ1 block: inactive; KCNQ1 act: inactive; hERG protect: -2; Kir21 inh: 1.5; KCNK9 block: inactive; KCNK3 block: inactive

Results for N#C/C(=C/c1ccc(N2CCCCC2)cc1)c1cccc(F)c1 ?
KCNQ1 block: inactive; KCNQ1 act: inactive; hERG protect: -10; Kir21 inh: -1.4; KCNK9 block: inactive; KCNK3 block: inactive

How did CCC(C)N(C(=O)Cn1nnc2ccccc21)C(C(=O)Nc1ccc(F)cc1)c1cccc(OC)c1 (configuration not stated) do in these assays?
KCNQ1 block: inactive; KCNQ1 act: inactive; hERG protect: -4; Kir21 inh: 1.3; KCNK9 block: -9.2*; KCNK3 block: inactive; KCNK9 inh conf: 36%*; Kir2-1 spec: inactive; HEK293 Tl ctr: inactive

Results for Cc1cc(C(=O)CSc2nnnn2-c2ccccc2)c(C)n1-c1ccc2c(c1)OCO2 ?
KCNQ1 block: inactive; KCNQ1 act: inactive; hERG protect: -13; Kir21 inh: -0.43; KCNK9 block: inactive; KCNK3 block: inactive

What do the screens show for `CC(=O)NC(=S)Nc1ccc(S(=O)(=O)N(C)Cc2ccccc2)cc1`?
KCNQ1 block: inactive; KCNQ1 act: inactive; hERG protect: -8; Kir21 inh: 1.3; KCNK9 block: inactive; KCNK3 block: inactive

Results for Cc1cc(N/N=C/c2cccc([N+](=O)[O-])c2)nc(-n2nc(C)cc2C)n1 ?
KCNQ1 block: inactive; KCNQ1 act: inactive; hERG protect: -4; Kir21 inh: -0.15; KCNK9 block: inactive; KCNK3 block: inactive

What do the screens show for `COc1ccc(C)cc1S(=O)(=O)N(CC(=O)NCc1ccc(Cl)cc1)Cc1ccccc1`?
KCNQ1 block: inactive; KCNQ1 act: inactive; hERG protect: -11; Kir21 inh: 0.75; KCNK9 block: -10*; KCNK3 block: inactive; KCNK9 inh conf: inactive; Kir2-1 spec: inactive; HEK293 Tl ctr: 40%*

What do the screens show for `CC1=C(C)CC(C(=O)NCCc2ccc(F)cc2)C(C(=O)O)C1` (configuration not stated)?
KCNQ1 block: inactive; KCNQ1 act: inactive; hERG protect: -3; Kir21 inh: -0.11; KCNK9 block: inactive; KCNK3 block: inactive

How did COc1cc(OC)nc(Oc2cccc(C(F)(F)F)c2)n1 do in these assays?
KCNQ1 block: inactive; KCNQ1 act: inactive; hERG protect: -7; Kir21 inh: 0.18; KCNK9 block: -10*; KCNK3 block: inactive; KCNK9 inh conf: 48%*; Kir2-1 spec: inactive; HEK293 Tl ctr: 38%*

What do the screens show for `S=C(NCCc1ccccc1)N1CCN(Cc2ccc(Cl)c(Cl)c2)CC1`?
KCNQ1 block: inactive; KCNQ1 act: inactive; hERG protect: -5; Kir21 inh: 0.33; KCNK9 block: inactive; KCNK3 block: inactive; KCNK9 inh conf: inactive; Kir2-1 spec: inactive; HEK293 Tl ctr: 25%*

Results for Cc1cccc(OCC(=O)N2CCc3ccccc3C2)c1 ?
KCNQ1 block: inactive; KCNQ1 act: inactive; hERG protect: -7; Kir21 inh: -0.1; KCNK9 block: inactive; KCNK3 block: inactive

How did Cc1cn2c(nc1=O)OC1CC2OC1CO (configuration not stated) do in these assays?
KCNQ1 block: inactive; KCNQ1 act: inactive; hERG protect: -7; Kir21 inh: 3.5; KCNK9 block: inactive; KCNK3 block: inactive

What do the screens show for `O=C(/C=C/c1ccc(F)cc1)NC(=S)NNC(=O)[C@H]1C[C@@H]1c1ccccc1`?
KCNQ1 block: inactive; KCNQ1 act: inactive; hERG protect: -6; Kir21 inh: 1.2; KCNK9 block: inactive; KCNK3 block: inactive

How did CCN(CC(=O)Nc1cc(Cl)ccc1C)C(=O)CCS(=O)(=O)c1ccc(Cl)cc1 do in these assays?
KCNQ1 block: inactive; KCNQ1 act: inactive; hERG protect: -13; Kir21 inh: 1.2; KCNK9 block: inactive; KCNK3 block: inactive

Results for Cc1cc(C)n2nc(C(=O)OCC(=O)c3ccc(F)cc3)nc2n1 ?
KCNQ1 block: inactive; KCNQ1 act: inactive; hERG protect: -8; Kir21 inh: -0.04; KCNK9 block: inactive; KCNK3 block: inactive

Results for N#CCCn1cc(/C=N/NC(N)=S)c(-c2ccccc2)n1 ?
KCNQ1 block: inactive; KCNQ1 act: inactive; hERG protect: -5; Kir21 inh: -0.78; KCNK9 block: inactive; KCNK3 block: inactive

What do the screens show for `CN1CCN(c2ccc(NC(=O)CSc3nnnn3-c3ccccc3F)cc2)CC1`?
KCNQ1 block: inactive; KCNQ1 act: inactive; hERG protect: -5; Kir21 inh: -0.09; KCNK9 block: inactive; KCNK3 block: inactive

How did CCOc1ccc(NC(=S)Nc2cc(OC)c(Cl)cc2OC)cc1 do in these assays?
KCNQ1 block: inactive; KCNQ1 act: inactive; hERG protect: -8; Kir21 inh: 0.48; KCNK9 block: inactive; KCNK3 block: inactive

How did Cc1cccc(NC(=O)C23CCC(C)(C2Br)C3(C)C)c1 (configuration not stated) do in these assays?
KCNQ1 block: inactive; KCNQ1 act: inactive; hERG protect: -9; Kir21 inh: -0.93; KCNK9 block: inactive; KCNK3 block: inactive; KCNK9 inh conf: inactive; Kir2-1 spec: inactive; HEK293 Tl ctr: inactive

What do the screens show for `COc1cc(OC)cc(C(=O)NNC(=O)CNC(=O)c2cccs2)c1`?
KCNK3 block: inactive

Results for N#Cc1ccc(-c2cccnc2)nc1SCc1ccc(Cl)cc1Cl ?
KCNQ1 block: inactive; KCNQ1 act: inactive; hERG protect: -4; Kir21 inh: 0.54; KCNK9 block: -13*; KCNK3 block: inactive; KCNK9 inh conf: 46%*; Kir2-1 spec: inactive; HEK293 Tl ctr: 38%*
